The values below come from paper PMC5817038 (Bioorganic & medicinal chemistry letters, 2018).

Data set [1] deals with IDH1-mutated glioma xenografts. The conditions noted are these: cited from earlier work.
The next data set concerns the target IDH1-R132H (Homo sapiens, UniProt O75874, R132H). The format is biochemical.
A further data set has as its system wild-type IDH1. The conditions noted are these: read-out: IC50 against wild-type IDH1 (reported); literature value; cited from earlier work.
For data set [2] the following is noted: normal mice; cited from earlier work.
In data set [3] the test system is HCT116 colorectal carcinoma cell line expressing heterozygous IDH1-R132H. The data set can be described thus: Cell uptake of radiolabeled compounds, IDH1-mutated HCT116 vs isogenic WT-IDH1. The format is cell-based. The method in brief:
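Isogenic HCT116 lines expressing IDH1-R132H or wild-type IDH1 were incubated with the 125I-labelled iodo analogue or the 18F-labelled fluoro inhibitor, no-carrier-added, and cell-associated radioactivity was measured over time. Uptake ratio is mutant IDH1 over WT-IDH1 uptake. Three wells per point, mean ± SEM; Student's t-test, P < 0.05.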

Data set [4] relates to HCT116 IDH1-R132H tumor xenografts. The data set can be described thus: Tissue distribution in athymic mice bearing IDH1-mutated HCT116 tumor xenografts. The format is in vivo. The method in brief:
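Athymic mice bearing IDH1-mutated HCT116 xenografts received either the 131I- or the 18F-labelled test compound, in separate groups. Tissues were sampled from 0.5 to 4 h after injection. Uptake is given as %ID/g, or as %ID for liver plus intestines. Five animals per time point, mean ± SEM. WT-IDH1 tumour-bearing mice were also examined at 1–4 h.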

The test system of data set [5] is IDH1-mutated astrocytoma cell line (IMA). Briefly: Cell uptake of radiolabeled compounds, IDH1-mutated astrocytoma. The format is cell-based. The conditions noted are these: time course. The method in brief: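 Radioiodinated or 18F-labelled test compounds, prepared no-carrier-added, were incubated with IDH1-mutated cells and their isogenic WT-IDH1 counterparts. Uptake was followed over time, starting at 5 min, and compared between mutant and WT lines as uptake ratios. Each condition was run in three wells, reported as mean ± SEM, with significance by Student's t-test.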

Structures are written as SMILES. Like-named read-outs stand apart in the source and are kept apart here. Where only a bound is given, the exact number is not on record here.

Sequence of IDH1-R132H (O75874 whole entry R132H): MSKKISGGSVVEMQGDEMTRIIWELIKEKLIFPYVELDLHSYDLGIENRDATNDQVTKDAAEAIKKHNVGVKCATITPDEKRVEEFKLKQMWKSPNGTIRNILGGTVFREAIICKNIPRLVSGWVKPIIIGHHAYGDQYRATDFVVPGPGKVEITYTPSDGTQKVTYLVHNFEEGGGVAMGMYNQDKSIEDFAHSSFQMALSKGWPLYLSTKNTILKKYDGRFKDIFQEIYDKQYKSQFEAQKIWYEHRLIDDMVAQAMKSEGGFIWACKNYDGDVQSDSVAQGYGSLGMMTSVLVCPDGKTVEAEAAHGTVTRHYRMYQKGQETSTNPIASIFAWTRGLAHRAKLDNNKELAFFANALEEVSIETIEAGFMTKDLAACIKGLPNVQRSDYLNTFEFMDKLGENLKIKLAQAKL

Consider `Cc1ccccc1C(C(=O)NC1CCCCC1)N(C(=O)Cn1ccnc1C)c1cccc(F)c1` (stereo not shown) [AGI-5198], for which, in data set [1], the D-2-HG production result is given as “inhibit D-2-HG production” and the anti-tumor effect result was “anti-tumor effects”. Further, at IDH1-R132H (read-out: enzyme inhibition (maximal)), the inhibition at 12.25 µM came to 100%. For the same molecule, the IC50 in the data set on wild-type IDH1 was above 100 µM.
Regarding `Cc1ccccc1C(C(=O)NC1CCCC1)N(C(=O)Cn1cnc2ccccc21)c1cccc(F)c1` (stereo not shown) [ML-309], in data set [2], the “blood-brain-barrier (BBB) permeability” value is given as “lack of blood-brain-barrier (BBB) permeability”.
Regarding `Cc1ccccc1C(C(=O)NC1CCCCC1)N(C(=O)Cn1ccnc1C)c1cccc([18F])c1` (stereo not shown) [[^18F]AGI-5198], the “uptake ratio IDH1-mutated/WT-IDH1” value in data set [3] (HCT116, 5 min) is “about 1.6”; in data set [3] (HCT116, 30 min, remaining at that level until 120 min), around 2.0. For the same molecule, in data set [4] (0.5-4 h), the “uptake and retention in brain” value was “very low”. In addition, the tumor uptake stood at 0.84 ± 0.18 % ID/g in data set [4] (0.5 h post injection) and 0.33 ± 0.08 % ID/g in data set [4] (4 h post injection). The blood activity in data set [4] (30 min post injection) was 0.88 ± 0.16 % ID/g; in data set [4] (4 h post injection), ~ 0.1 % ID/g. Besides, in data set [4] (2 h), the “peak tumor-to-muscle ratio (TMR)” value turned out to be 2.5 ± 1.0. Further, the “peak tumor-to-blood ratio (TBR)” value in data set [4] (4 h) turned out to be 3.0 ± 1.3. Moreover, in data set [4] (4 h post injection), the “liver and intestines, share of injected dose” value came out at 87 ± 7 % ID. Further, the “stability against dehalogenation in vivo” value in data set [4] (mouse, in vivo) is given as “stable against dehalogenation in vivo”. Moreover, the “uptake in IDH1-mutated vs WT-IDH1 cells” value in data set [5] is “higher only at 5 min but not thereafter”.
As to `Cc1ccccc1C(C(=O)NC1CCCCC1)N(C(=O)Cn1ccnc1C)c1cccc(I)c1` (stereo not shown) [compound 1], the “enzyme inhibition (maximal)” value on IDH1-R132H (at 6.12 μM) is recorded as 100%.
As to `Cc1ccccc1C(C(=O)NC1CCCCC1)N(C(=O)CNc1ccc(F)nc1)c1cccc(F)c1` (stereo not shown) [compound 2], the “enzyme inhibition (maximal)” value on IDH1-R132H (at 12.25 μM) turned out to be 71.3 ± 5.3%.
